Screening data from PubChem.
DSG3 Ab inh = inhibitors of pemphigus antibody binding to DSG3, primary screen, biochemical, bead-based, flow cytometry, scFv-GFP | Desmoglein-3 (Homo sapiens), P32926 | binding (percent of control), % at 10 µM | DSG3-coupled beads, scFv-anti-DSG3-GFP binding; hits give low values | actives 0.48% (n = 310,000);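 active = binding more than 3 SD below its plate's average and above zero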;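 also: hits lower antibody fragment binding to DSG3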
Efflux pump mplx = inhibitors of Candida efflux pumps in yeast, primary screen, S. cerevisiae, Nile Red, multiplex | S. cerevisiae Candida pump triplex | inhibition, % at 10 µM | actives 0.44% (n = 330,000);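 active = plate passing quality check with inhibition over a set limit, or well fluorescence over plate mean plus 4 SD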;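 also: Nile Red retained in pooled yeast measured as flow cytometry median fluorescence; higher means more Nile Red kept so more efflux inhibition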
Neddylation inh = inhibitors of cullin neddylation, primary screen, biochemical, TR-FRET, uHTS, NAE and Ubc12 | NEDD8-conjugating enzyme Ubc12 (Homo sapiens) + NEDD8-activating enzyme E1 regulatory … | inhibition, % at 25 µM | actives 0.58% (n = 360,000) | AID 651699, 2012; in the data active = inhibition above about 36%
Target sequence (P61081 whole entry, looked up): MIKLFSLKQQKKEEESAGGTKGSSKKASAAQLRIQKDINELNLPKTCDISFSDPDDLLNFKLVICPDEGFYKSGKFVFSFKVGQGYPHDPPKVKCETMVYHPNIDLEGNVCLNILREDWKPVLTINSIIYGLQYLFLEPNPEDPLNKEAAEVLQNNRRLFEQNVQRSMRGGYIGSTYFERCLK
Target sequence (Q13564 whole entry, looked up): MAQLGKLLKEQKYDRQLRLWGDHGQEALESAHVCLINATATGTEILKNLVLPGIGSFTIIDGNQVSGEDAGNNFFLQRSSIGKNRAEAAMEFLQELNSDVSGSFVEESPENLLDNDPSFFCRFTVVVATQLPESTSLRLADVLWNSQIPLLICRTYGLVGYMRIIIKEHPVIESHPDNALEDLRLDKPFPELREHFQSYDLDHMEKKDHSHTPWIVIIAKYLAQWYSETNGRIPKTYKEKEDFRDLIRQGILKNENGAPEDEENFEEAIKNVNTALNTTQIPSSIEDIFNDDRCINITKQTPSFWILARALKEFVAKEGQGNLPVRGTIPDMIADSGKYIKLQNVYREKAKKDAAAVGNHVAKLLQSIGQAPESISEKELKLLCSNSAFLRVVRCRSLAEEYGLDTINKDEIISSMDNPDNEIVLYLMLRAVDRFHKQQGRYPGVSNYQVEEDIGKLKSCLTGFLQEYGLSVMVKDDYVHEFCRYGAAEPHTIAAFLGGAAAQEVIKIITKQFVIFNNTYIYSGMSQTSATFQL
Arrestin-AP2 inh = inhibitors of beta-arrestin/AP2 binding, primary screen, biochemical, GPCR trafficking, flow cytometry; beta-arrestin 1 C-terminal peptide binding to AP2 beta2-adaptin appendage (human); FITC-arrestin peptide / GST-AP2 beads; AP2 beta2 appendage carries R879A mutation; inhibition, % at 10 µM; actives 0.31% (n = 340,000);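 active = inhibition above a set limit, near 3 SD of compounds lacking own fluorescence, cut at about 54% in these data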
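Assay system: GST-AP2 R879A bound to glutathione beads, E. coli-expressed; Medium: PBS with 0.05% Tween 20 and 0.1% BSA; Also added: fluorescein-tagged arrestin peptide at 50 nM final; Timing: 12 min plus 1 h, RT; Measured by: flow cytometry, FL1 (488/535 nm); Evaluation: percent drop in bead-associated FITC signal.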
Cmpd fluor yeast = counter-screen for efflux pump inhibitors: compound fluorescence | fluorescence ratio to DMSO, % at 10 µM | actives 4% (n = 1,700) | shares compounds with Efflux pump mplx | S. cerevisiae AD/pABC3, flow cytometry;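 active = fluorescence ratio to DMSO above its plate's cutoff, the plate mean ratio plus 5 SD, cut at about 210% in these data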;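 also: unstained yeast with no Nile Red so the signal is compound autofluorescence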
Mdr1 pump inh = inhibitors of Candida albicans Mdr1 efflux, confirmation, flow cytometry, singleplex, Cherry Pick1 set; S. cerevisiae AD/CaMDR1, Nile Red efflux; shares compounds with Efflux pump mplx; inhibition, % at 10 µM; actives 1% (n = 1,700); in the data active = inhibition above about 26%;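 also: higher means more Nile Red retained so more efflux inhibition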
CaCdr2 efflux inh = inhibitors of Candida albicans Cdr2 efflux pump, confirmation, S. cerevisiae AD/CaCDR2, flow cytometry, cherry pick 1, singleplex; shares compounds with Efflux pump mplx; Nile Red retention; Nile Red retention ratio vs DMSO, % at 10 µM; actives 4% (n = 1,700); AID 588520, 2011; in the data active = Nile Red retention ratio vs DMSO above about 190%;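 also: higher ratio means more blocking of Cdr2 efflux of the dye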
CaCdr1 efflux inh = inhibitors of Candida albicans Cdr1 efflux pump, confirmation, S. cerevisiae AD/CaCDR1, flow cytometry, cherry pick 1, singleplex; actives 1% (n = 1,700); inhibition, % at 10 µM; Nile Red efflux; shares compounds with Efflux pump mplx; AID 588522, 2011;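 active = inhibition above the screen-wide mean plus twice its standard deviation, cut at about 32% in these data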
Hits are given with their value; – = inactive; · = not tested or not shown; + = active, no number. Most compounds without a hit are left out; they make up all but 1.7% or so of the library.

SMILES	DSG3 Ab inh	Efflux pump mplx	Neddylation inh	Arrestin-AP2 inh	Cmpd fluor yeast	Mdr1 pump inh	CaCdr2 efflux inh	CaCdr1 efflux inh
Cc1cccc(C)c1NC(=O)C(=O)NCC1CCCN1S(=O)(=O)c1cccs1 (centres undefined)	–	–	–	–	·	·	·	·
O=C(CNC(=S)N(Cc1ccccc1Cl)C1CCCC1)NCCCN1CCOCC1	–	–	–	–	·	·	·	·
O=C(CSc1nc2c(sc3ccccc32)c(=O)n1CCc1ccccc1)NCc1ccco1	–	1.5	–	–	–	–	–	–
COc1cc2c(cc1OC)-c1cc(Nc3ccc(C)cc3)nc(=O)n1CC2	–	–	–	–	·	·	·	·
Cc1cccc(C=Nc2ccc3c4c(cccc24)CC3)c1O	·	–	–	–	·	·	·	·
c1cc2ccc3ccc(CN4CCOCC4)c4ccc(c1)c2c34	–	1.1	·	–	–	–	–	–
CN(CCC#N)C(=O)COC(=O)c1ccc2c(c1)C(=O)N(C1CCCCC1)C2=O	·	6.2	–	–	–	–	–	–
C/C(Cl)=C\C[N+](C)(C)CC(=O)OCCc1ccccc1	–	0.5	–	–	–	–	–	–
Cc1ccc(S(=O)(=O)N=N/C=C2\C=CC=CN2O)cc1	–	·	–	·	·	·	·	·
CCCN(Cc1nnc(-c2ccccc2Cl)o1)C(=O)c1cccc(S(=O)(=O)N2CCOCC2)c1	–	–	–	–	·	·	·	·
COCCCN1C(=O)C(CC(=O)NC2CCCCC2)CC(C(=O)N2CCCCCC2)=C1C (centres undefined)	·	·	–	·	·	·	·	·
Cc1ccc(S(=O)(=O)Nc2ccc(-n3cnnn3)cc2)cc1	·	0.9	–	–	–	–	–	–
COc1ccc(-c2ccc(-c3noc(-c4ccccc4OC)n3)c(OC)n2)cc1	–	0.5	–	–	–	–	–	–
COc1ccc(-c2cc(C(=O)N3CCC3)c3ccccc3n2)cc1OC	–	–	–	–	·	·	·	·
O=C(NCCNC(=O)c1ccc(Cl)cc1Cl)c1ccc(Cl)cc1Cl	·	·	–	·	·	·	·	·
CCOc1ccc(NC(=O)c2ccc(CNc3c(NC4CCCCC4)c(=O)c3=O)cc2)cc1	–	–	–	–	·	·	·	·
O=S(=O)(Nc1nc2ccccc2nc1NCC1CCCO1)c1ccc(F)cc1 (centres undefined)	–	–	–	–	·	·	·	·
CCn1nc(C(=O)NNC(=O)CCOc2cc(C)ccc2C)c2ccccc2c1=O	–	–	–	–	·	·	·	·
COc1ccc(C(=O)Nc2ccc(S(=O)(=O)Nc3ncccn3)cc2)cc1OC	–	–	–	–	·	·	·	·
CC[n+]1ccc(/C=C/c2c[nH]c3ccccc23)cc1	–	2.3	–	–	–	–	–	–
CC(C)(C)c1ccc(NC(=O)COC(=O)c2ccc3ncsc3c2)cc1	–	–	–	–	·	·	·	·
O=C(CNC(=O)c1nn(Cc2ccccc2)c(=O)c2ccccc12)Nc1ccc(F)c(F)c1F	–	0.9	–	–	–	–	–	–
CCCCn1c(N)c(N(CC(C)C)C(=O)CN2C(=O)NC3(CC(C)CC(C)(C)C3)C2=O)c(=O)[nH]c1=O (centres undefined)	–	0.9	–	–	–	–	–	–
Cc1ccc2nc(-c3cccc(S(=O)(=O)N(C)C)c3)cn2c1	–	–	–	–	·	·	·	·
C#CC[N+](C)(C)CCCCCCCCCCCC	–	1.0	–	–	–	–	495	–
SMILES	DSG3 Ab inh	Efflux pump mplx	Neddylation inh	Arrestin-AP2 inh	Cmpd fluor yeast	Mdr1 pump inh	CaCdr2 efflux inh	CaCdr1 efflux inh
C=CC[C@@H](CC(=O)N(CCO)Cc1ccccc1)C(=O)N[C@H](COC(=O)[C@@H](CC=C)Cc1ccc(F)cc1)Cc1c[nH]c2ccccc12	–	162	–	–	–	136	–	135
COc1ccccc1Oc1ccc(S(=O)(=O)N2CCOCC2)cc1S(=O)(=O)N1CCOCC1	–	–	–	–	·	·	·	·
c1ccc(CCNc2nnnn2-c2ccccc2)cc1	–	–	–	–	·	·	·	·
CCOC(=O)/C(C#N)=C/C1=C(N2CCOCC2)C(C)(C)OCC1	–	0.9	–	–	–	–	–	–
COc1ccc(CC2C(=O)NC(C)C(=O)N(C)C3Cc4ccc(cc4)Oc4cc(ccc4O)CC(C(=O)NC(C)C(=O)NC(C)C(=O)N2C)N(C)C3=O)cc1 (centres undefined)	–	·	–	–	·	·	·	·
C=CCN(CC=C)C(=S)NC(=O)c1ccc(C)c(Br)c1	–	–	–	–	·	·	·	·
Cc1csc(NC(=O)CCNS(=O)(=O)c2ccc3c(c2)c(=O)n(C)c(=O)n3C)n1	–	6.7	–	–	–	–	–	–
COc1ccccc1CCC(=O)OCC(=O)Nc1c(C)nn(-c2ccccc2)c1C	–	–	–	–	·	·	·	·
Cc1nn(C)cc1S(=O)(=O)N1CCN(c2ccccc2F)CC1	·	–	–	–	·	·	·	·
Cc1ccccc1OCC(=O)Nc1nnc(-c2ccncc2)s1	·	–	–	–	–	–	–	–
CC(=O)Nc1ccc(NC(=O)c2nc(-c3ccccc3)oc2C)cc1	–	–	–	–	·	·	·	·
Cc1ccc2[nH]cc(/C=C/c3cc[n+](C)cc3)c2c1	–	9.3	–	–	908	–	–	–
COc1ccc(CC(=O)Nc2ccc(NC(=O)c3ccc(Br)cc3)cc2)cc1OC	–	0.8	–	–	–	–	–	–
Cc1ccc(-n2c(SCC(=O)Nc3ccc(N4CCOCC4)cc3)nc3ccccc3c2=O)cc1	–	9.6	–	–	–	–	–	–
O=C1C=CC(=O)N1c1cccc(-c2ccccc2)c1	–	2.6	–	–	–	–	–	–
O=C(Nc1ccccc1O)c1ccccc1O	–	1.1	–	–	–	–	–	–
c1ccc(CN2CCC(N3CCC(N4CCCCCC4)CC3)CC2)cc1	–	–	–	–	·	·	·	·
Cc1c(OC(C)C(=O)NCc2ccccn2)ccc2c3c(c(=O)oc12)CCCC3 (centres undefined)	–	1.8	·	–	–	–	–	–
Cc1ccc(NC(=S)N(Cc2cccs2)Cc2cc3cccc(C)c3[nH]c2=O)cc1	–	8.9	–	–	–	–	–	–
CN1/C(=C\C=C2/SC(=S)NC2=O)C(C)(C)c2ccccc21	–	0.8	–	–	–	–	–	–
CCOC(=O)N1CCC2(CC1)NCCc1c2[nH]c2ccccc12	–	0.9	–	–	–	–	–	–
CC(C)(C)NC(=O)c1nc2nc(-c3ccccc3)cc(C(F)(F)F)n2n1	–	8.2	–	–	–	–	–	–
Cc1ccn2c(NC3CCCC3)c(-c3ccncc3)nc2c1	–	–	·	–	·	·	·	·
